Assay outcomes (PubChem)
Only some compounds are listed: those with a hit (about 2.3% of all), similar ones and a draw of the others.
TRPC6 inh: inhibitors of mouse TRPC6 channel; 310,000 tested, 1.1% active; Q61143; B-score at 10 µM; HEK293-TRPC6, membrane potential dye, ACh-evoked depolarization; hits give low values;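 active = B-score under library mean minus 3 SD, initial fluorescence not abnormally high, positive integrated signal ratio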;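 note: B-score derived from integrated fluorescence ratio over the kinetic read; more negative B-score means stronger inhibition of depolarization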
Target sequence (Q61143 whole entry, looked up): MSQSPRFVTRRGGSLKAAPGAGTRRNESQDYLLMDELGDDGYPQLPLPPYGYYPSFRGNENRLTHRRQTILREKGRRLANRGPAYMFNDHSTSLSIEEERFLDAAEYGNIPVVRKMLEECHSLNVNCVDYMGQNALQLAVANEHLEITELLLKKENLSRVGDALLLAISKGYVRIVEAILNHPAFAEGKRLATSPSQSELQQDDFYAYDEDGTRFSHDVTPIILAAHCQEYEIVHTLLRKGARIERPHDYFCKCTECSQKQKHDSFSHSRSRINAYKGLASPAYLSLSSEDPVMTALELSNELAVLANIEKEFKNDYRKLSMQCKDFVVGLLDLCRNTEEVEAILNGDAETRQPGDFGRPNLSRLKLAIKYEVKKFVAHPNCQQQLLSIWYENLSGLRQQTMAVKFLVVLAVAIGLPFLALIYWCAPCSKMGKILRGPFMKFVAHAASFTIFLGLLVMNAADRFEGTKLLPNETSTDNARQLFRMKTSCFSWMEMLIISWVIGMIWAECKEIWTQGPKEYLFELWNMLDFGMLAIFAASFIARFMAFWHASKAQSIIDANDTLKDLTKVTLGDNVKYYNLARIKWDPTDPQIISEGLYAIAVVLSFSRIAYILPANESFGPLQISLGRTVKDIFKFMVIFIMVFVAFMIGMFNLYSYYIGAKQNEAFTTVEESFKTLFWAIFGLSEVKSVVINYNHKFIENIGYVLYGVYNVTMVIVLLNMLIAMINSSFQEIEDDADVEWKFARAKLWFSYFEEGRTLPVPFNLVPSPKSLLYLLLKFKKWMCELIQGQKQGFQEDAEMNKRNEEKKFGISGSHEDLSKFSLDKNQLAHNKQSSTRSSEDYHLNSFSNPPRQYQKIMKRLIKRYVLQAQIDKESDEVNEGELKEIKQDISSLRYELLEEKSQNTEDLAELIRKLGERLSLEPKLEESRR
TRPC4 PAM: TRPC4 (mouse) allosteric potentiation; B-score at 10 µM; 310,000 tested, 0.42% active; Q9QUQ5; AID 2227; HEK293 TRPC4beta/mu-opioid, DAMGO EC20, Fluo-4 Ca2+ flux; hits give high values;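 active = B-score of calcium response area above 5 SD of library B-scores, with initial fluorescence ratio within 5 SD of library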;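 note: B-score of integrated fluorescence ratio over time as area under calcium response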
TRPC6 act: mouse TRPC6 channel activation | B-score at 10 µM | AID 2550 | HEK293-TRPC6 membrane potential dye fluorescence; hits give high values | 310,000 tested, 0.13% active;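 active = B-score of the integrated fluorescence ratio above library mean plus 3 SD, and starting fluorescence ratio within library mean plus 5 SD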;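 note: higher score means more depolarization so channel activation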
TRPC4 act: opens the mouse TRPC4 cation channel; HEK293 TRPC4beta/mu-opioid, Fluo4 calcium fluorescence; hits give high values; B-score at 10 µM; 310,000 tested, 0.49% active; AID 2237;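 active = B-score above 5 SD of library B-scores, and initial fluorescence ratio not above library mean plus 5 SD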;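 note: positive B-score marks a calcium rise read as TRPC4 activation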
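Material: HEK293 stable line with TRPC4beta plus mu-opioid receptor; technique: Fluo4 calcium-sensitive dye fluorescence, kinetic, 1 Hz baseline; timing: Fluo4 dye loading 45 min at room temperature, 110 s recording; controls: assay buffer as low control, maximal DAMGO as high control; read-out: integrated baseline-normalised fluorescence ratio, converted to per-well B score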
TRPC4 block: TRPC4 (mouse) channel inhibition | HEK293 TRPC4beta/mu-opioid, DAMGO-evoked Fluo4 calcium flux; hits give low values | B-score at 10 µM | 300,000 tested, 0.39% active;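 active = B-score over 3 SD under the library average, no early fluorescence shift, positive overall ratio signal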
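Material: HEK293 cells with stable TRPC4beta plus mu-opioid receptor expression / Probe or stimulus: DAMGO in two steps, submaximal then maximal / Compound: single concentration per test compound / Technique: kinetic Fluo4 fluorescence imaging of calcium influx / Read-out: per-well B score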
TRPC4 sel inh 2: second check of whether TRPC6 inhibitors also affect mouse TRPC4; shares compounds with TRPC6 inh; inhibition, % at 10 µM; 920 tested, 42% active; HEK293 TRPC4/MOR, membrane potential dye fluorescence; channel activated by saturating DAMGO dose;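 active = compounds whose fluorescence signal differed from control wells by over 3 SD, either direction, in both duplicate plates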
TRPC4 spec: tests whether TRPC6 inhibitors also affect mouse TRPC4; shares compounds with TRPC6 inh; HEK293 TRPC4/mu-opioid, membrane potential fluorescence; activity change, negative = inhibition, % at 10 µM; 920 tested, 61% active; AID 2777;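 active = rise or fall in signal beyond 3 SD of buffer-only wells in both replicate plates, either sign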;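 note: integrated kinetic ratio of fluorescence range over baseline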
HEK293 MPD ctr 2-1: second counter-screen for TRPC6 inhibitors: parental HEK293 cells. 920 tested, 31% active. parental HEK293 membrane potential dye fluorescence; maximal acetylcholine challenge after compound addition. shares compounds with TRPC6 inh. AID 2779. signal change vs control, % at 10 µM;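 active = membrane potential signal moving either way by over 3 SD of the maximum-effect control, in both duplicate plates, meaning non-specific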
HEK293 MPD ctr-1: parental HEK293 nonspecific activity of TRPC6 inhibitors. shares compounds with TRPC6 inh. parental HEK293 membrane potential dye fluorescence. membrane potential signal change, % at 10 µM. 920 tested, 60% active. AID 2780;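 active = membrane potential signal shifting up or down by more than 3 SD of buffer-only wells, on both duplicate plates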
HEK293 MPD ctr-2: counter-screen for TRPC6 modulators: effect in parental HEK293 cells; shares compounds with TRPC6 inh; membrane potential dye fluorescence; AID 488924; 2,400 tested, 51% active; membrane potential signal change, % at 10 µM;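 active = membrane potential signal moves up or down beyond 5 SD from buffer-only wells, on both duplicate plates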
HEK293 MPD ctr 2-2: parental HEK293 nonspecific activity of TRPC6 modulators, second screen. shares compounds with TRPC6 inh. 2,400 tested, 14% active. AID 488926. inhibition, % at 10 µM. membrane potential dye fluorescence; after compound, maximal acetylcholine stimulation;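 active = membrane potential signal drops by more than 5 SD from the mean control signal, in both duplicate plates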;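 note: plate controls were acetylcholine ECmax control wells for no effect and buffer only wells for full effect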
TRPC4/MOR mod: selectivity of TRPC6 modulators against mouse TRPC4; shares compounds with TRPC6 inh; AID 488927; 2,400 tested, 69% active; percent change from control (negative = decrease, positive = increase), % at 10 µM; HEK293 TRPC4/mu-opioid, membrane potential fluorescence;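 active = membrane potential signal moved up or down beyond 5 SD of buffer control wells, in both duplicate plates, actives on both sides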;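 note: plate controls were assay buffer wells for no effect and DAMGO maximal-effect wells for full effect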
TRPC4/MOR inh 2: second check of whether TRPC6 modulators also affect mouse TRPC4 | inhibition, % at 10 µM | shares compounds with TRPC6 inh | HEK293 TRPC4/mu-opioid, membrane potential dye fluorescence; stimulated with maximal-effect DAMGO | 2,400 tested, 55% active;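 active = drop in membrane potential signal beyond 5 SD of the control wells in both duplicate plates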;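 note: TRPC4 counter screen for TRPC6 hits run under conditions tuned for TRPC6 not TRPC4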
TRPC6 inh conf: confirmation of mouse TRPC6 inhibitors | AID 488960 | 3,300 tested, 43% active | shares compounds with TRPC6 inh | HEK293-TRPC6, membrane potential dye, ACh-evoked depolarization | inhibition, % at 10 µM;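 active = fluorescence ratio falls more than 5 SD below the full-stimulation control mean, in both duplicate runs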;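 note: integrated fluorescence ratio of peak minus minimum over baseline after agonist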
TRPC6 act confirm: mouse TRPC6 activator confirmation; shares compounds with TRPC6 inh; HEK293-TRPC6 membrane potential dye fluorescence, FDSS; activation, % at 10 µM; 2,800 tested, 11% active;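 active = ratio signal rise beyond 5 SD above unstimulated control wells' mean, seen in both duplicate runs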;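 note: plate controls were buffer EC0 wells for no effect and acetylcholine ECmax response for full effect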
The depositor's hits bear a star; i = inactive; nt = no result shown.

SMILES	TRPC6 inh	TRPC4 PAM	TRPC6 act	TRPC4 act	TRPC4 block	HEK293 MPD ctr-2	HEK293 MPD ctr 2-2	TRPC4/MOR mod	TRPC4/MOR inh 2	TRPC6 inh conf	TRPC6 act confirm	others
Cc1ccccc1S(=O)(=O)c1c(C)cc(-c2ccccc2)[nH]c1=O	i	i	i	i	i	nt	nt	nt	nt	nt	nt
CN1CCC(NCCC(c2ccc(F)cc2)c2ccc(Cl)cc2)CC1 (stereo unspecified)	-5.4*	i	i	i	i	104%*	i	18%*	56%*	i	nt
CCOC(=O)C1(CCOc2ccccc2)CCN(Cc2ccncc2)CC1	i	i	i	i	i	nt	nt	nt	nt	nt	nt
Cc1ccc(-c2c(C#N)c(N)n(-c3ccccc3)c(=O)c2C#N)cc1	i	i	i	i	i	nt	nt	nt	nt	nt	nt
CCN(CC)CCN1C(=O)C(=O)/C(=C(/O)c2ccc(S(=O)(=O)N3CCOCC3)cc2)C1c1ccc(C)cc1 (stereo unspecified)	i	i	i	i	i	nt	nt	nt	nt	nt	nt
COc1ccc(C(=O)Nc2nnc(CCS(=O)(=O)c3ccc(C)cc3)s2)cc1	i	i	i	i	i	nt	nt	nt	nt	nt	nt
CCOc1ccc(S(=O)(=O)Nc2cc(Cl)ccc2O)cc1	-5.3*	i	i	i	i	i	i	-16%*	i	i	i
CCOc1ccc(C2OC(=O)Cc3cc(OC)c(OC)cc32)cc1 (stereo unspecified)	i	i	i	i	i	nt	nt	nt	nt	nt	nt
CC1CCN(CC(O)CN2c3ccccc3Sc3ccccc32)CC1 (stereo unspecified)	-6.7*	i	i	i	i	nt	nt	nt	nt	i	i	TRPC4 sel inh 2=66%*;TRPC4 spec=1.4%*;HEK293 MPD ctr 2-1=i;HEK293 MPD ctr-1=i
COCc1[nH]nc2c1C(c1c(F)cccc1Cl)C(C#N)=C(N)O2 (stereo unspecified)	-5.6*	i	i	i	i	i	i	i	i	i	i
Cc1cc(C)c2nc(N3CCN(C(=O)c4cccs4)CC3)sc2c1	-6.5*	i	i	i	i	i	i	i	i	i	i
CC1(C)CC(N=c2cc(-c3ccccc3)oc3ccc(Cl)cc23)CC(C)(C)N1	-9.6*	i	i	i	i	nt	nt	nt	nt	69%*	i	TRPC4 sel inh 2=42%*;TRPC4 spec=-26%*;HEK293 MPD ctr 2-1=-39%*;HEK293 MPD ctr-1=-328%*
CC(=O)c1cnc(Nc2nc(C)c3ccc(C)cc3n2)nc1C	-5.7*	i	i	i	i	-154%*	81%*	-20%*	i	i	i
CC(C)CCOC(=O)C[N+](C)(C)CCOC1CC2CCC1(C)C2(C)C (stereo unspecified)	-5.7*	i	i	i	i	155%*	i	34%*	34%*	48%*	nt
O=C(Nc1ccccc1)/C(=C1\CCCN1)[N+](=O)[O-]	i	i	i	i	i	nt	nt	nt	nt	nt	nt
N#Cc1c(NCCCO)nc(NCc2ccccc2)c2c1CCN(Cc1ccccc1)C2	i	i	i	i	i	nt	nt	nt	nt	nt	nt
COc1ccccc1N1CCN(C(=O)CSc2nc(C)cc(=O)[nH]2)CC1	-6.9*	i	i	i	i	nt	nt	nt	nt	i	i	TRPC4 sel inh 2=i;TRPC4 spec=i;HEK293 MPD ctr 2-1=i;HEK293 MPD ctr-1=i
CCCCCOc1ccc(CSC(=N)N)cc1[N+](=O)[O-]	-7.6*	i	i	i	i	nt	nt	nt	nt	80%*	i	TRPC4 sel inh 2=46%*;TRPC4 spec=i;HEK293 MPD ctr 2-1=i;HEK293 MPD ctr-1=-130%*
Cc1nnc2sc(-c3cccc(NC(=O)c4cccnc4)c3)nn12	-6.5*	i	i	i	i	-148%*	i	-28%*	i	i	i
N#C/C(=N\Nc1cccc([N+](=O)[O-])c1)C(=O)c1ccc(Br)cc1	-7.3*	i	i	i	-6*	nt	nt	nt	nt	79%*	i	TRPC4 sel inh 2=53%*;TRPC4 spec=i;HEK293 MPD ctr 2-1=i;HEK293 MPD ctr-1=-156%*
Cc1ccccc1OCC(=O)Nc1nc2ccccc2[nH]1	i	i	i	i	i	nt	nt	nt	nt	nt	nt
CCc1ccc(OCC(=O)NNC(=S)NC(=O)C2CCCCC2)c(Br)c1	i	i	i	i	i	nt	nt	nt	nt	nt	nt
CN(C)C(CNC(=O)CNC(=O)c1ccc2ccccc2c1)c1ccccc1 (stereo unspecified)	i	i	i	i	i	nt	nt	nt	nt	nt	nt
CCCCOc1ccc(CSC2=NCCN2)cc1[N+](=O)[O-]	i	i	i	i	i	nt	nt	nt	nt	nt	nt
CCOC(=O)c1ccc(NC(=S)N2CCCC(C(=O)N3CCCC3)C2)cc1 (stereo unspecified)	i	i	i	i	i	nt	nt	nt	nt	nt	nt
SMILES	TRPC6 inh	TRPC4 PAM	TRPC6 act	TRPC4 act	TRPC4 block	HEK293 MPD ctr-2	HEK293 MPD ctr 2-2	TRPC4/MOR mod	TRPC4/MOR inh 2	TRPC6 inh conf	TRPC6 act confirm	others
CC1CCCN(C(=O)COC(=O)c2cc(-c3cccs3)nn2-c2ccccc2)C1 (stereo unspecified)	-6.5*	i	i	i	i	113%*	i	18%*	i	50%*	nt
Cc1ccc(Cn2c(=N)c(C(=O)NCCN3CCOCC3)cc3c(=O)n4ccccc4nc32)cc1	-6.6*	19*	i	i	i	-70%*	98%*	-14%*	47%*	40%*	i
CCCCOC(=O)C[N+](C)(C)CCOC1CC2CCC1(C)C2(C)C (stereo unspecified)	-5.2*	i	i	i	i	99%*	i	23%*	i	38%*	nt
Cc1ccc(N=Nc2c(N)[nH]n3c(=O)cc(-c4ccccc4)nc23)cc1	-8.6*	i	i	i	i	nt	nt	nt	nt	79%*	i	TRPC4 sel inh 2=52%*;TRPC4 spec=-17%*;HEK293 MPD ctr 2-1=i;HEK293 MPD ctr-1=-220%*
Cc1c(C(=O)N(CCC#N)c2ccccc2)sc2nc3n(c(=O)c12)CCCC3	i	i	i	i	i	nt	nt	nt	nt	nt	nt
O=[N+]([O-])c1ccc(OCCCCN2CCc3ccccc3C2)cc1	-8.4*	i	i	i	i	nt	nt	nt	nt	i	i	TRPC4 sel inh 2=44%*;TRPC4 spec=i;HEK293 MPD ctr 2-1=i;HEK293 MPD ctr-1=i
CS(=O)(=O)Nc1ccc(C(=O)NCc2ccco2)cc1	i	i	i	i	i	nt	nt	nt	nt	nt	nt
